Measurements reported in ChEMBL document CHEMBL3045304, “Sesquiterpene lactones with potential use as natural herbicide models. 2. guaianolides” (2000).
Active and inactive are the calls of the source. The rule behind the calls is not given here.

System: Allium cepa
Experiment: Inhibition of germination of Allium cepa cv. Valenciana (onion) at 0.1 mM or 1 mM after 5 days relative to untreated control
Type: functional

| SMILES | inhibition |
| --- | --- |
| CC1=CC(=O)C2=C(C)C[C@H](O)[C@H]3[C@H](OC(=O)[C@@H]3C)[C@@H]12 [8ALPHA-HYDROXYACHILLIN] | inactive |

System: Triticum aestivum
Experiment: Inhibition of root length of Triticum aestivum cv. Cortex (wheat) at 0.1 mM or 1 mM after 5 days relative to untreated control
Type: functional
In short: (§1)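 Wheat: 10 seeds per dish on filter paper with 5 mL test solution, 5 days in the dark at 25 °C, 10 replicates per concentration. Stock test solutions were 10^-3 or 10^-4 M in 10 mM MES, with lower levels made by dilution, all at pH 6.0. Parallel controls were run. Output is % difference from control.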

| SMILES | inhibition |
| --- | --- |
| CC1=CC(=O)C2=C(C)C[C@H](O)[C@H]3[C@H](OC(=O)[C@@H]3C)[C@@H]12 [8ALPHA-HYDROXYACHILLIN] | inactive |

System: Triticum aestivum
Experiment: Inhibition of hypocotyl length of Triticum aestivum cv. Cortex (wheat) at 0.1 mM or 1 mM after 5 days relative to untreated control
Type: functional
In short: as §1

| SMILES | inhibition |
| --- | --- |
| CC1=CC(=O)C2=C(C)C[C@H](O)[C@H]3[C@H](OC(=O)[C@@H]3C)[C@@H]12 [8ALPHA-HYDROXYACHILLIN] | inactive |

System: Triticum aestivum
Experiment: Inhibition of germination of Triticum aestivum cv. Cortex (wheat) at 0.1 mM or 1 mM after 5 days relative to untreated control
Type: functional
In short: as §1

| SMILES | inhibition |
| --- | --- |
| CC1=CC(=O)C2=C(C)C[C@H](O)[C@H]3[C@H](OC(=O)[C@@H]3C)[C@@H]12 [8ALPHA-HYDROXYACHILLIN] | inactive |

System: Solanum lycopersicum
Experiment: Inhibition of hypocotyl length of Solanum lycopersicum cv. Tres Cantos (tomato) at 0.1 mM or 1 mM after 5 days relative to untreated control
Type: functional
In short: (§2)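 Lettuce and tomato seeds, 25 per dish on filter paper, received 5 mL test solution. Incubation was 5 days in the dark at 25 °C, with four replicates per concentration. Solutions were made at 10^-3 or 10^-4 M in 10 mM MES, diluted serially, and adjusted to pH 6.0. Parallel controls were run. Results are % difference from control.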

| SMILES | inhibition (INH) |
| --- | --- |
| CC1=CC(=O)C2=C(C)C[C@H](O)[C@H]3[C@H](OC(=O)[C@@H]3C)[C@@H]12 [8ALPHA-HYDROXYACHILLIN] | <20% |

System: Solanum lycopersicum
Experiment: Inhibition of root length of Solanum lycopersicum cv. Tres Cantos (tomato) at 0.1 mM or 1 mM after 5 days relative to untreated control
Type: functional
In short: as §2

| SMILES | inhibition |
| --- | --- |
| CC1=CC(=O)C2=C(C)C[C@H](O)[C@H]3[C@H](OC(=O)[C@@H]3C)[C@@H]12 [8ALPHA-HYDROXYACHILLIN] | inactive |

System: Allium cepa
Experiment: Inhibition of root length of Allium cepa cv. Valenciana (onion) at 0.1 mM or 1 mM after 5 days relative to untreated control
Type: functional

| SMILES | inhibition |
| --- | --- |
| CC1=CC(=O)C2=C(C)C[C@H](O)[C@H]3[C@H](OC(=O)[C@@H]3C)[C@@H]12 [8ALPHA-HYDROXYACHILLIN] | inactive |

System: Triticum aestivum
Experiment: Stimulation of hypocotyl length of Triticum aestivum cv. Cortex (wheat) at 0.1 mM or 1 mM after 5 days relative to untreated control
Type: functional
In short: as §1

| SMILES | Activity |
| --- | --- |
| CC1=CC(=O)C2=C(C)C[C@H](O)[C@H]3[C@H](OC(=O)[C@@H]3C)[C@@H]12 [8ALPHA-HYDROXYACHILLIN] | inactive |

System: Triticum aestivum
Experiment: Stimulation of root length of Triticum aestivum cv. Cortex (wheat) at 0.1 mM or 1 mM after 5 days relative to untreated control
Type: functional
In short: as §1

| SMILES | Activity |
| --- | --- |
| CC1=CC(=O)C2=C(C)C[C@H](O)[C@H]3[C@H](OC(=O)[C@@H]3C)[C@@H]12 [8ALPHA-HYDROXYACHILLIN] | inactive |

System: Solanum lycopersicum
Experiment: Inhibition of germination of Solanum lycopersicum cv. Tres Cantos (tomato) at 0.1 mM or 1 mM after 5 days relative to untreated control
Type: functional
In short: as §2

| SMILES | inhibition (INH) |
| --- | --- |
| CC1=CC(=O)C2=C(C)C[C@H](O)[C@H]3[C@H](OC(=O)[C@@H]3C)[C@@H]12 [8ALPHA-HYDROXYACHILLIN] | <20% |

System: Lactuca sativa
Experiment: Inhibition of hypocotyl length of Lactuca sativa cv. Roman (lettuce) at 0.1 mM or 1 mM after 5 days relative to untreated control
Type: functional
In short: as §2

| SMILES | inhibition |
| --- | --- |
| CC1=CC(=O)C2=C(C)C[C@H](O)[C@H]3[C@H](OC(=O)[C@@H]3C)[C@@H]12 [8ALPHA-HYDROXYACHILLIN] | inactive |

System: Lactuca sativa
Experiment: Inhibition of root length of Lactuca sativa cv. Roman (lettuce) at 0.1 mM or 1 mM after 5 days relative to untreated control
Type: functional
In short: as §2

| SMILES | inhibition |
| --- | --- |
| CC1=CC(=O)C2=C(C)C[C@H](O)[C@H]3[C@H](OC(=O)[C@@H]3C)[C@@H]12 [8ALPHA-HYDROXYACHILLIN] | inactive |

System: Lactuca sativa
Experiment: Inhibition of germination of Lactuca sativa cv. Roman (lettuce) at 0.1 mM or 1 mM after 5 days relative to untreated control
Type: functional
In short: as §2

| SMILES | inhibition |
| --- | --- |
| CC1=CC(=O)C2=C(C)C[C@H](O)[C@H]3[C@H](OC(=O)[C@@H]3C)[C@@H]12 [8ALPHA-HYDROXYACHILLIN] | inactive |

System: Triticum aestivum
Experiment: Stimulation of germination of Triticum aestivum cv. Cortex (wheat) at 0.1 mM or 1 mM after 5 days relative to untreated control
Type: functional
In short: as §1

| SMILES | Activity |
| --- | --- |
| CC1=CC(=O)C2=C(C)C[C@H](O)[C@H]3[C@H](OC(=O)[C@@H]3C)[C@@H]12 [8ALPHA-HYDROXYACHILLIN] | inactive |

System: Solanum lycopersicum
Experiment: Stimulation of hypocotyl length of Solanum lycopersicum cv. Tres Cantos (tomato) at 0.1 mM or 1 mM after 5 days relative to untreated control
Type: functional
In short: as §2

| SMILES | Activity |
| --- | --- |
| CC1=CC(=O)C2=C(C)C[C@H](O)[C@H]3[C@H](OC(=O)[C@@H]3C)[C@@H]12 [8ALPHA-HYDROXYACHILLIN] | <20% |

System: Solanum lycopersicum
Experiment: Stimulation of root length of Solanum lycopersicum cv. Tres Cantos (tomato) at 0.1 mM or 1 mM after 5 days relative to untreated control
Type: functional
In short: as §2

| SMILES | Activity |
| --- | --- |
| CC1=CC(=O)C2=C(C)C[C@H](O)[C@H]3[C@H](OC(=O)[C@@H]3C)[C@@H]12 [8ALPHA-HYDROXYACHILLIN] | inactive |

System: Solanum lycopersicum
Experiment: Stimulation of germination of Solanum lycopersicum cv. Tres Cantos (tomato) at 0.1 mM or 1 mM after 5 days relative to untreated control
Type: functional
In short: as §2

| SMILES | Activity |
| --- | --- |
| CC1=CC(=O)C2=C(C)C[C@H](O)[C@H]3[C@H](OC(=O)[C@@H]3C)[C@@H]12 [8ALPHA-HYDROXYACHILLIN] | <20% |

System: Lepidium sativum
Experiment: Stimulation of hypocotyl length of Lepidium sativum at 0.1 mM or 1 mM after 5 days relative to untreated control
Type: functional

| SMILES | Activity |
| --- | --- |
| CC1=CC(=O)C2=C(C)C[C@H](O)[C@H]3[C@H](OC(=O)[C@@H]3C)[C@@H]12 [8ALPHA-HYDROXYACHILLIN] | inactive |

System: Lepidium sativum
Experiment: Stimulation of root length of Lepidium sativum at 0.1 mM or 1 mM after 5 days relative to untreated control
Type: functional

| SMILES | Activity |
| --- | --- |
| CC1=CC(=O)C2=C(C)C[C@H](O)[C@H]3[C@H](OC(=O)[C@@H]3C)[C@@H]12 [8ALPHA-HYDROXYACHILLIN] | inactive |

System: Lactuca sativa
Experiment: Stimulation of root length of Lactuca sativa cv. Roman (lettuce) at 0.1 mM or 1 mM after 5 days relative to untreated control
Type: functional
In short: as §2

| SMILES | Activity |
| --- | --- |
| CC1=CC(=O)C2=C(C)C[C@H](O)[C@H]3[C@H](OC(=O)[C@@H]3C)[C@@H]12 [8ALPHA-HYDROXYACHILLIN] | inactive |

System: Lactuca sativa
Experiment: Stimulation of hypocotyl length of Lactuca sativa cv. Roman (lettuce) at 0.1 mM or 1 mM after 5 days relative to untreated control
Type: functional
In short: as §2

| SMILES | Activity |
| --- | --- |
| CC1=CC(=O)C2=C(C)C[C@H](O)[C@H]3[C@H](OC(=O)[C@@H]3C)[C@@H]12 [8ALPHA-HYDROXYACHILLIN] | inactive |

System: Lactuca sativa
Experiment: Stimulation of germination of Lactuca sativa cv. Roman (lettuce) at 0.1 mM or 1 mM after 5 days relative to untreated control
Type: functional
In short: as §2

| SMILES | Activity |
| --- | --- |
| CC1=CC(=O)C2=C(C)C[C@H](O)[C@H]3[C@H](OC(=O)[C@@H]3C)[C@@H]12 [8ALPHA-HYDROXYACHILLIN] | inactive |

System: Lepidium sativum
Experiment: Inhibition of root length of Lepidium sativum at 0.1 mM or 1 mM after 4 days relative to untreated control

| SMILES | inhibition |
| --- | --- |
| CC1=CC(=O)C2=C(C)C[C@H](O)[C@H]3[C@H](OC(=O)[C@@H]3C)[C@@H]12 [8ALPHA-HYDROXYACHILLIN] | inactive |

System: Lepidium sativum
Experiment: Inhibition of germination of Lepidium sativum at 0.1 mM or 1 mM after 4 days relative to untreated control

| SMILES | Activity | inhibition |
| --- | --- | --- |
| CC1=CC(=O)C2=C(C)C[C@H](O)[C@H]3[C@H](OC(=O)[C@@H]3C)[C@@H]12 [8ALPHA-HYDROXYACHILLIN] | inactive | inactive |

System: Lepidium sativum
Experiment: Inhibition of hypocotyl length of Lepidium sativum at 0.1 mM or 1 mM after 4 days relative to untreated control

| SMILES | inhibition |
| --- | --- |
| CC1=CC(=O)C2=C(C)C[C@H](O)[C@H]3[C@H](OC(=O)[C@@H]3C)[C@@H]12 [8ALPHA-HYDROXYACHILLIN] | inactive |

System: Allium cepa
Experiment: Stimulation of root length of Allium cepa cv. Valenciana (onion) at 0.1 mM or 1 mM after 7 days relative to untreated control

| SMILES | Activity |
| --- | --- |
| CC1=CC(=O)C2=C(C)C[C@H](O)[C@H]3[C@H](OC(=O)[C@@H]3C)[C@@H]12 [8ALPHA-HYDROXYACHILLIN] | inactive |

System: Allium cepa
Experiment: Stimulation of germination of Allium cepa cv. Valenciana (onion) at 0.1 mM or 1 mM after 7 days relative to untreated control

| SMILES | Activity |
| --- | --- |
| CC1=CC(=O)C2=C(C)C[C@H](O)[C@H]3[C@H](OC(=O)[C@@H]3C)[C@@H]12 [8ALPHA-HYDROXYACHILLIN] | inactive |

System: Allium cepa
Experiment: Inhibition of hypocotyl length of Allium cepa cv. Valenciana (onion) at 0.1 mM or 1 mM after 7 days relative to untreated control

| SMILES | inhibition |
| --- | --- |
| CC1=CC(=O)C2=C(C)C[C@H](O)[C@H]3[C@H](OC(=O)[C@@H]3C)[C@@H]12 [8ALPHA-HYDROXYACHILLIN] | inactive |

System: Allium cepa
Experiment: Stimulation of hypocotyl length of Allium cepa cv. Valenciana (onion) at 0.1 mM or 1 mM after 7 days relative to untreated control

| SMILES | Activity |
| --- | --- |
| CC1=CC(=O)C2=C(C)C[C@H](O)[C@H]3[C@H](OC(=O)[C@@H]3C)[C@@H]12 [8ALPHA-HYDROXYACHILLIN] | inactive |
